Results on one compound are retold here after ChEMBL document CHEMBL2439973, “Discovery of VU0409106: A negative allosteric modulator of mGlu5 with activity in a mouse model of anxiety” (Bioorg Med Chem Lett, 2013).

The source made the active and inactive calls. No cut-off for these calls is given here.

For data set [1], the target named is Sodium-dependent serotonin transporter (Homo sapiens) (UniProt P31645). Kind of data set: Displacement of [3H]-Paroxetine from human recombinant SERT expressed in HEK293 cells at 10 uM relative to control. Format: cell-based. (In general: Displacement assays read how much labelled ligand stays bound in the presence of the test substance.)
Data set [2] concerns the target Sodium-dependent noradrenaline transporter (Homo sapiens) (UniProt P23975). Kind of data set: Displacement of [125I]-RTI-55 from human recombinant NET expressed in MDCK cells at 10 uM relative to control. Format: cell-based. The procedure, abridged: (§1)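 Tested once at 10 μM in a commercial radioligand binding panel of 68 GPCRs, ion channels, kinases and transporters. Activity is given as displacement of each radioligand relative to control.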

Data set [3] addresses 5-hydroxytryptamine receptor 2B (Homo sapiens) (UniProt P41595). Kind of data set: Displacement of [3H]-Lysergic acid diethylamide from human recombinant 5-HT2B receptor expressed in CHO-K1 cells at 10 uM relative to control. Format: cell-based. The procedure, abridged: as §1
For data set [4], the target named is Prostaglandin E2 receptor EP4 subtype (Homo sapiens) (UniProt P35408). Kind of data set: Displacement of [3H]-PGE2 from human recombinant prostanoid EP4 receptor expressed in rat Chem-1 cells at 10 uM relative to control. Type of data set: cell-based.
Data set [5] is filed under the species Mus musculus. The experiment in a line: Displacement of [3H]-PDBu from phorbol ester receptor in mouse brain at 10 uM relative to control. Format: tissue-based. The procedure, abridged:
as §1

Data set [6] deals with Kappa-type opioid receptor (Homo sapiens) (UniProt P41145). Kind of data set: Displacement of [3H]-Diprenorphine from human recombinant kappa receptor expressed in HEK293 cells at 10 uM relative to control. Type of data set: cell-based. An outline of the steps: as §1
Data set [7] has as its target Neuropeptide Y receptor type 2 (Homo sapiens) (UniProt P49146). The experiment in a line: Displacement of [125I]-Peptide YY from neuropeptide Y Y2 receptor in human KAN-TS cells at 10 uM relative to control. Type of data set: cell-based. The procedure, abridged:
as §1

Data set [8] deals with Glucocorticoid receptor (Homo sapiens) (UniProt P04150). The experiment in a line: Displacement of [3H]-Dexamethasone from human recombinant glucocorticoid receptor at 10 uM relative to control. An outline of the steps: as §1
The species named for data set [9] is Rattus norvegicus. Kind of data set: Displacement of [3H]-Muscimol from central-type GABAA receptor muscimol binding site in cerebellum-less rat brain homogenate at 10 uM relative to control. Type of data set: tissue-based. An outline of the steps:
as §1

For data set [10], the target named is Estrogen receptor (Homo sapiens) (UniProt P03372). Kind of data set: Displacement of [3H]-Estradiol from human recombinant ERalpha receptor expressed in insect Sf9 cells at 10 uM relative to control. The procedure, abridged: as §1
The target in data set [11] is Endothelin-1 receptor (Homo sapiens) (UniProt P25101). Kind of data set: Displacement of [125I]-Endothelin-1 from human recombinant ETA receptor expressed in CHO-K1 cells at 10 uM relative to control. Type of data set: cell-based. The procedure, abridged:
as §1

Data set [12] deals with B2 bradykinin receptor (Homo sapiens) (UniProt P30411). Kind of data set: Displacement of [3H]-Bradykinin from human recombinant bradykinin B2 receptor expressed in rat Chem-1 cells at 10 uM relative to control. Type of data set: cell-based. An outline of the steps:
as §1

In data set [13] the target is Alpha-1D adrenergic receptor (Homo sapiens) (UniProt P25100). Kind of data set: Displacement of [3H]-Prazosin from human recombinant adrenergic alpha1D receptor expressed in HEK293 cells at 10 uM relative to control. Type of data set: cell-based.
The target in data set [14] is Alpha-2A adrenergic receptor (Homo sapiens) (UniProt P08913). The experiment in a line: Displacement of [3H]-Rauwolscine from human recombinant adrenergic alpha2A receptor expressed in CHO-K1 cells at 10 uM relative to control. Type of data set: cell-based.
The target of data set [15] is Metabotropic glutamate receptor 3 (Rattus norvegicus) (UniProt P31422). The experiment in a line: Allosteric modulation of rat mGlu3 receptor expressed in HEK293 cells coexpressing G protein-activated inward rectifier potassium channel assessed as effect on glutamate-induced thallium flux at 10 uM. Type of data set: cell-based.
A short description of data set [16]: Ratio of drug level in brain to plasma in CD-1 mouse at 10 mg/kg, ip by LC-MS/MS analysis. Format: ADME, organism-based. Set-up: dose 10 mg/kg, route intraperitoneal. As to conditions: brain and plasma, read-out: BPR.

Sequence of Neuropeptide Y receptor type 2 (Homo sapiens) (P49146 whole entry): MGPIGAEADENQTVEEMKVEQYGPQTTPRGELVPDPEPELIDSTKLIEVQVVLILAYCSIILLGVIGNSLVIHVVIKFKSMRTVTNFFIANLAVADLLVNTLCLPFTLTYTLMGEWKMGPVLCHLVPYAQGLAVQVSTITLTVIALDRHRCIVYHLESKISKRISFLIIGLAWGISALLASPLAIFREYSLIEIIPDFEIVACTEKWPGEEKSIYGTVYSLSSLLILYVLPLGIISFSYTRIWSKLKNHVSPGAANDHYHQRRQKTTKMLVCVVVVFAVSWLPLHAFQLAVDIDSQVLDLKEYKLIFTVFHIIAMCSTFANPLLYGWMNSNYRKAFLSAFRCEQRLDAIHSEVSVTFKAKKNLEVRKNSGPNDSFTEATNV
Sequence of Estrogen receptor (Homo sapiens) (P03372 whole entry): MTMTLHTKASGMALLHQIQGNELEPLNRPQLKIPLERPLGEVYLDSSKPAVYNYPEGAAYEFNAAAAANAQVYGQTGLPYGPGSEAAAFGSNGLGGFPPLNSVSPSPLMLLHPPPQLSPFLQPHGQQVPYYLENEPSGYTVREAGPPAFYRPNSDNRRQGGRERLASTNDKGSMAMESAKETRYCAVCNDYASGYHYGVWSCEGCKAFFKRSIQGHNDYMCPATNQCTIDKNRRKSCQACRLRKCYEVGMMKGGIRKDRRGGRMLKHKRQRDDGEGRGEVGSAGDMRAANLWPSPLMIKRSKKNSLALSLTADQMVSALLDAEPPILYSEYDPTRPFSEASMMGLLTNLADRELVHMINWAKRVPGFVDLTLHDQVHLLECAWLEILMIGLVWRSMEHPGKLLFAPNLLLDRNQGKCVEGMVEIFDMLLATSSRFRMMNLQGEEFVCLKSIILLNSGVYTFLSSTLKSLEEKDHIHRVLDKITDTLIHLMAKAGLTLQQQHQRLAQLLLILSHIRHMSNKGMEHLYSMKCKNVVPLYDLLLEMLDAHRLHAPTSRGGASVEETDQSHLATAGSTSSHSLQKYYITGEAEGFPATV
Sequence of Alpha-2A adrenergic receptor (Homo sapiens) (P08913 whole entry): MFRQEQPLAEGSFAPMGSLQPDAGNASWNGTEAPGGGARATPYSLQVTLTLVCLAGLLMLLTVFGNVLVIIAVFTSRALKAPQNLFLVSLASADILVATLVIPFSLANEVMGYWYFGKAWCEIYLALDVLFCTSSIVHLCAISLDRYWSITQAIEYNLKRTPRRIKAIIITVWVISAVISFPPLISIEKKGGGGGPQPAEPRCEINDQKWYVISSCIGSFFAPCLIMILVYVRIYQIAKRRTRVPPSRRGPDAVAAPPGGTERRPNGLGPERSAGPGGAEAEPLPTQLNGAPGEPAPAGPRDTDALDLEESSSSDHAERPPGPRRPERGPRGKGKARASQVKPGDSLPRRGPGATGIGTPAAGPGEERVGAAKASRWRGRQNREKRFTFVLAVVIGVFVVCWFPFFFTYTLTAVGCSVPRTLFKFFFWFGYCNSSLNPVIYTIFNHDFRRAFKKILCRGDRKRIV
Sequence of Metabotropic glutamate receptor 3 (Rattus norvegicus) (P31422 23-879 limits assumed): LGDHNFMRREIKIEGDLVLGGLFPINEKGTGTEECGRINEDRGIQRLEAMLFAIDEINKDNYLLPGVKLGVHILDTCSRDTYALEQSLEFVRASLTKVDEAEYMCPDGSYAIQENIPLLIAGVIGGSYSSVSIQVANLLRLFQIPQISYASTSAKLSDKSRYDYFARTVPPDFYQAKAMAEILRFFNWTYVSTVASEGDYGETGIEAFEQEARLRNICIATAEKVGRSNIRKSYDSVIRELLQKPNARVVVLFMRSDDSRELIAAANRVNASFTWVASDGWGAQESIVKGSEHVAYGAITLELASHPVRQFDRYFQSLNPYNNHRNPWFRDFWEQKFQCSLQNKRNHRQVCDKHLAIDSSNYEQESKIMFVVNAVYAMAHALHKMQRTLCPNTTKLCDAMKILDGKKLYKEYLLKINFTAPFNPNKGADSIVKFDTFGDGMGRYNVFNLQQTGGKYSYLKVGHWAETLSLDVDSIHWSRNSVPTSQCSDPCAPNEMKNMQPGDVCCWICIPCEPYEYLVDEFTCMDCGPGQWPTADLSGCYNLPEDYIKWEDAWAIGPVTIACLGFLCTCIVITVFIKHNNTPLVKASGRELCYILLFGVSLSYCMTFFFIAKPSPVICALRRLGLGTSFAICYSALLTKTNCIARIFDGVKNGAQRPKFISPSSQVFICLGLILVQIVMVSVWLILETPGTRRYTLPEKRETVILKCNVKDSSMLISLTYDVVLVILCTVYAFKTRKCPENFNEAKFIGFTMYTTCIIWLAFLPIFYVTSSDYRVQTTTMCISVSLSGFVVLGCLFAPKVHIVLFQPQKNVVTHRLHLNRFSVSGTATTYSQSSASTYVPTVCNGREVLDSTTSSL
Sequence of Alpha-1D adrenergic receptor (Homo sapiens) (P25100 whole entry): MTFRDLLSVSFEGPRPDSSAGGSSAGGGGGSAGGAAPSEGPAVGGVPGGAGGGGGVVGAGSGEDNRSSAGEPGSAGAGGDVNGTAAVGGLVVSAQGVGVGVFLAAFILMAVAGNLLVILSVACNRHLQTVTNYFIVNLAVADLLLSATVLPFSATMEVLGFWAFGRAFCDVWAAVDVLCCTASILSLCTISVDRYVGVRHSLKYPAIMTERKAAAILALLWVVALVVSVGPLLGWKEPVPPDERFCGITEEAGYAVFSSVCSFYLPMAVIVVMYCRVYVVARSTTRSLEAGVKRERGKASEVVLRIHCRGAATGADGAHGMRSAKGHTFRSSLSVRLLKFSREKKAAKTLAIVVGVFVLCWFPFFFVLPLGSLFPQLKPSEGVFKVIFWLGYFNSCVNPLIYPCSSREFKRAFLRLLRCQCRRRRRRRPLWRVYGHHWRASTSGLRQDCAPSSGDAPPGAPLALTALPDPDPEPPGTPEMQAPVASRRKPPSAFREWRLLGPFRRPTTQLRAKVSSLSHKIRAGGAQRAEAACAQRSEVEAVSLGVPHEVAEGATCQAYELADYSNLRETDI
Sequence of 5-hydroxytryptamine receptor 2B (Homo sapiens) (P41595 whole entry): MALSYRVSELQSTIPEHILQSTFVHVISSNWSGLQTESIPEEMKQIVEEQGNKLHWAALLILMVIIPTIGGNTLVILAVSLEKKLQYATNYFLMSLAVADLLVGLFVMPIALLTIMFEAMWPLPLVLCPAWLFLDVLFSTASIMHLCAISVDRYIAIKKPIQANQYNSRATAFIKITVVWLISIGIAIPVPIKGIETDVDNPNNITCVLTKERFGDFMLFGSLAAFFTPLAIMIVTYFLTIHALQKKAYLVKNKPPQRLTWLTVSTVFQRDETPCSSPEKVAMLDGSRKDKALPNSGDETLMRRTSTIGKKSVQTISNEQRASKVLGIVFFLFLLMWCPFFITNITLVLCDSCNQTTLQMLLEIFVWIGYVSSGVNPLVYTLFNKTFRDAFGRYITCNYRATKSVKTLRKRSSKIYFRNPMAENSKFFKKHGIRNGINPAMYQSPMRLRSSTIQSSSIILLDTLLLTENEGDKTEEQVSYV
Sequence of Prostaglandin E2 receptor EP4 subtype (Homo sapiens) (P35408 whole entry): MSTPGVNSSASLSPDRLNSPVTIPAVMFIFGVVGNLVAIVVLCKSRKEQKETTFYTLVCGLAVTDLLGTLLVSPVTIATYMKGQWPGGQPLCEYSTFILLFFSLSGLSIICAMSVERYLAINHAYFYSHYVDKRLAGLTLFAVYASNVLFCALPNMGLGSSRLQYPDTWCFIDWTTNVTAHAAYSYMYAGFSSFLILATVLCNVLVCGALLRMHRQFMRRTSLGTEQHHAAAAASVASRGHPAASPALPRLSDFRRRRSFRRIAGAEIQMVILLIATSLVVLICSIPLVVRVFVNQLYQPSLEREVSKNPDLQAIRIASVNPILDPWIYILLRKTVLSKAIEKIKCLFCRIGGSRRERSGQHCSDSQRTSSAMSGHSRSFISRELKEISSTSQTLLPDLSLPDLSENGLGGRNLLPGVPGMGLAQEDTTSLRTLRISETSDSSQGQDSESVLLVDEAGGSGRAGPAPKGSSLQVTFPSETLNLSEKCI
Sequence of Sodium-dependent serotonin transporter (Homo sapiens) (P31645 whole entry, looked up): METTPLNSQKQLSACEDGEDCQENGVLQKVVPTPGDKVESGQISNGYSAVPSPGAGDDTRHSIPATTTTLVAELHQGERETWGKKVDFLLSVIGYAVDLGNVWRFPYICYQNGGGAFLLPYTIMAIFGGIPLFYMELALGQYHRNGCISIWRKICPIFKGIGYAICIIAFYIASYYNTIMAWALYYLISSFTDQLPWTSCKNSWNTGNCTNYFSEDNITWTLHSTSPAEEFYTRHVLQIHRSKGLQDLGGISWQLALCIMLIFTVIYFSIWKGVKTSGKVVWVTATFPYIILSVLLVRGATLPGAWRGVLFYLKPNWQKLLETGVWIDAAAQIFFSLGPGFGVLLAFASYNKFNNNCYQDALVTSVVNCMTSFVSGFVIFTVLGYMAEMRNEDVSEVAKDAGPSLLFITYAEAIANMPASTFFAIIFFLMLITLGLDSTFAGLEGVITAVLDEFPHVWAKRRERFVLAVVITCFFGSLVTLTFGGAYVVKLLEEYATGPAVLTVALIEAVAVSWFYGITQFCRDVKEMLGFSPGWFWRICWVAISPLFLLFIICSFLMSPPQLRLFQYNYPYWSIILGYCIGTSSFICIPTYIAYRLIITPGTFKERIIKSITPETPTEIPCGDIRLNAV
Sequence of B2 bradykinin receptor (Homo sapiens) (P30411 whole entry): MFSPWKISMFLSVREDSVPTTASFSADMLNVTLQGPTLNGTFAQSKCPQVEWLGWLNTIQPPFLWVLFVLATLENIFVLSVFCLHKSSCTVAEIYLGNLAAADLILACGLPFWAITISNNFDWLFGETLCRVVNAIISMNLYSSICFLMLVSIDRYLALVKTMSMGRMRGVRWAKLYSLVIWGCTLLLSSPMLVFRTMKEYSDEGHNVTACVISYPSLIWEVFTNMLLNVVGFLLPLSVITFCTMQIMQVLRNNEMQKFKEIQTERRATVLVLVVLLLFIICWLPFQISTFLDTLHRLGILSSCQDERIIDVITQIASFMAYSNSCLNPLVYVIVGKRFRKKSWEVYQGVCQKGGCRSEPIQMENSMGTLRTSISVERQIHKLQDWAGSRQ

Turning to `Cc1csc(NC(=O)c2cc(F)cc(Oc3cncnc3)c2)n1`, the inhibition in data set [1], in data set [2], in data set [3], in [4], in data set [5] and in data set [6] was more than 35% each time. The inhibition in data set [7], in data set [8], in [9], in data set [10], in data set [11] and in data set [12] was more than 35% each time. For the same compound, the inhibition in [13] and in [14] was more than 35% each time. The result in data set [15] was inactive. Besides, in data set [16], the Kp was 0.99.

The inhibition is the change of the read-out against control, counted positive when it falls.
